GSH fluor = GSH bead compound fluorescence profile; GSH beads flow cytometry, compound fluorescence 488/530 nm; hits give high values; fluorescence (KMESF) at 10 µM; hit rate 0.25% among 190,000; AID 1776; in the data active = fluorescence above about 89;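 note: glutathione beads carrying GST-tagged Bcl family fusion proteins plus one bare bead set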
Diaph act CS = diaphorase activation or chemical reduction counter-screen; hit rate 0.005% among 190,000; activation factor at 20 µM; Diaphorase/resazurin coupled assay, resorufin fluorescence, 16 min; hits give high values; 1 = vehicle wells, 0 = NADH-free wells;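 active = diaphorase activity raised at least twofold by the compound at 20 µM; inactive = activation factor below 2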
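Material: bacterial diaphorase enzyme (C. kluyveri); amount: enzyme 0.07 U/mL final; reagent: NADH substrate 0.114 mM plus resazurin dye 0.1 mM, final; doses: single compound dose of 20 µM, 1% DMSO final; timing: 16 min enzyme reaction, ambient temperature; measured by: fluorescence of resorufin, 544 nm excitation, 590 nm emission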
p47phox inh = p47phox (human) inhibition. P14598. p47phox/p22phox peptide binding, fluorescence polarization, 2 h. inhibition, % at 24.7 µM. hit rate 0.53% among 220,000. AID 1274;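 active = inhibition above about 30%, limit read from the data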
PMI act = increases human mannose-6-phosphate isomerase activity; P34949; AID 1214; activation factor at 20 µM; hit rate 0.005% among 190,000; purified human PMI, coupled resazurin fluorescence, 20 min; hits give high values; 1 = vehicle control, 0 substrate-free wells;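 active = activation factor of 2 or more at 20 µM, relative to plate controls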
Target sequence (P34949 whole entry, looked up): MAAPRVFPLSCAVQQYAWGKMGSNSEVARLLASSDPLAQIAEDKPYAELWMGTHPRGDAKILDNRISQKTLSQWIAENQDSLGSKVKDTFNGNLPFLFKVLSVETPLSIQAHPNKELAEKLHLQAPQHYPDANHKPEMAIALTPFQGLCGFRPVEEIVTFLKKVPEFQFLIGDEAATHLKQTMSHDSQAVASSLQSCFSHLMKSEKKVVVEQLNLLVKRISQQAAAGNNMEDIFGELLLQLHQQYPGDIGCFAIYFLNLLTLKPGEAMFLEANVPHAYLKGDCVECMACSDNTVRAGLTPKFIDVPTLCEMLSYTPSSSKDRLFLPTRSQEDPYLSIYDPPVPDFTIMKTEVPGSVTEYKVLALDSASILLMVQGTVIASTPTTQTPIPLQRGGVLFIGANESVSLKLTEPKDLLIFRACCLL
PMI act satM6P = PMI (human) activation, high substrate; P34949; coupled PMI enzyme assay, resazurin fluorescence, 20 min; hits give high values; 1 = untreated enzyme, 0 = substrate-free blank; activation factor at 20 µM; hit rate 0.34% among 190,000; AID 1216;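 active = activation factor of 2 or more at 20 µM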
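Technique: Diaphorase-driven resazurin-to-resorufin fluorescence, excitation 544, emission 590 nm | Assay system: Human PMI in coupled enzyme assay | Times: Enzyme reaction with compound 20 min at room temperature | Medium: HEPES-buffered pH 7.4 with magnesium and detergent | Reagent: Mannose-6-phosphate 1.0 mM (near-saturating) plus 0.22 mM NADP+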
Avidin bead fluor = compound fluoresces at 488/530 nm on avidin beads | hit rate 0.38% among 220,000 | compound fluorescence 488/530 nm, flow cytometry; hits give high values | AID 1775 | fluorescence (KMESF) at 10 µM; in the data active = fluorescence above about 47
Large screens that a line does not name were inactive. In the library only some 1.4% were active in any assay of this set; here they are far more common.

O=C(CN1CCOCC1)Nc1ccc(Oc2ccc(NC(=O)CN3CCOCC3)cc2)cc1	none
CC(=O)c1cc(F)c(N2CCN(C(=O)COc3ccc(F)cc3)CC2)cc1C	GSH fluor 93
O=C(Nc1ncn[nH]1)c1cc(S(=O)(=O)Nc2ccc(Cl)cc2)ccc1Cl	none
Cc1nc2cc(Cl)c(Cl)cc2n1CCCO	none (no result: GSH fluor, Diaph act CS, PMI act, PMI act satM6P)
COc1ccc(CNC(=O)c2noc(C)c2[N+](=O)[O-])cc1	p47phox inh 33.0
Cc1cc(C)c2c(N)c(C(=O)NCc3ccco3)sc2n1	PMI act satM6P 2
Cc1cccc(Oc2coc3cc(OC(=O)c4cncc(Br)c4)ccc3c2=O)c1	p47phox inh 86.9
O=C(Nn1c(-c2ccccc2)nc2ccccc2c1=O)c1cccs1	none
O=C(Nc1nc2c(s1)CCCC2=O)c1cnccn1	GSH fluor 269
Cc1cc(C)n(-c2nc(NCC(C)O)c3c4c(sc3n2)CCCC4)n1 (centres undefined)	Avidin bead fluor 47
CCSc1nsc(SCC)c1C(N)=O	none
OCCN=Cc1c(O)[nH]c2ccccc12	none
Brc1ccc(/C=N/Nc2ccccc2)cc1	PMI act satM6P 2.4
COc1cccc(NC(=S)N/N=C2\CC3CCC2(C)C3(C)C)c1 (centres undefined)	none
C(=N\Nc1nn[nH]n1)/c1ccccc1	none
Cn1c(SCC(=O)NCCN2C(=O)CSC2=O)nnc1-c1ccccc1	Avidin bead fluor 138
CCN(CC)CCn1c(=N)n(CC(O)COc2ccccc2)c2ccccc21 (centres undefined)	Avidin bead fluor 51 (no result: GSH fluor, Diaph act CS, PMI act, PMI act satM6P)
Cc1cc2c(c(=O)n1CC1CCCO1)C(c1ccc3c(c1)OCO3)C(C#N)=C(N)O2 (centres undefined)	none
CCN1CCN(Cc2ccc(NC(=O)c3ccc(C)c(NC(=O)c4c[nH]c5cc(C(F)(F)F)ccc5c4=O)c3)cc2C(F)(F)F)CC1	p47phox inh 73.1 (no result: GSH fluor, Diaph act CS, PMI act, PMI act satM6P)
Cc1ccc(CS(=O)(=O)c2ccc(C(=O)N3CCCCC3)cc2[N+](=O)[O-])cc1	none
CCOC(=O)C1(C)/C(=N/Nc2ccccc2)C(=O)C(=O)N1c1ccccc1 (centres undefined)	PMI act satM6P 2.1
Clc1ccc(C[n+]2csc3ccccc32)cc1	PMI act satM6P 2.2
Cn1cnc2cc(NC(=O)c3ccco3)ccc21	none
CCOC(=O)c1c(C)n(O)c2ccc(Cl)cc2c1=O	none
CC(NC(=O)Cn1cccc1C(=O)c1ccccc1)c1ccc2c(c1)OCCO2 (centres undefined)	p47phox inh 71
COCCCn1c(SCc2nnc(-c3ccc(OC)c(OC)c3)o2)nc2ccccc2c1=O	none
COC(=O)c1ccc(C23CC4(C2)[C@H](CN(Cc2ccc(C(F)(F)F)cc2)[C@@H]4c2ccccc2)C3c2ccc(C(F)(F)F)cc2)cc1 (some centres undefined)	none (no result: GSH fluor, Diaph act CS, PMI act, PMI act satM6P)
C=CCN(C(=O)CNC(=O)c1cccs1)C(C(=O)NC1CCCCC1)c1cccnc1 (centres undefined)	p47phox inh 46.9
CCCCCn1c(N)c(-c2nc3ccccc3o2)c2c([N+](=O)[O-])nn(CC)c(=O)c21	none
COc1ccc(-c2nc(=S)c3c([nH]2)Oc2ccc(C)cc2C3)cc1O	PMI act satM6P 2.1
COc1ccccc1-c1nn2c(-c3ccccc3Cl)nnc2s1	none (no result: GSH fluor, p47phox inh, Avidin bead fluor)
CCc1[nH]c(=S)c(C#N)c2c1CCCC2	PMI act satM6P 2.2
O=C(CSc1nc(-c2ccco2)cc(C(F)(F)F)n1)Nc1cccnc1	Avidin bead fluor 59
O=P(c1ccccc1)(c1ccccc1)C(O)c1ccco1 (centres undefined)	none

Screening data as filed in PubChem BioAssay.
